Measurements taken from ChEMBL document CHEMBL1123247, “Nucleoside conjugates. 7. Synthesis and antitumor activity of 1-beta-D-arabinofuranosylcytosine conjugates of ether lipids” (J Med Chem, 1986).

Columns and labels:
L1210 [1] = assay: Antitumor activity was determined against the ic implanted L1210 lymphoid leukemia in mice by percent median survival rate (treated/control) at 300 mg/kg (1 qd treatment schedule) dosage; 21.0/7.0; type: functional, Mus musculus
L1210 [2] = assay: Antitumor activity was determined against the ip implanted L1210 leukemia in mice by percent increase in life span at 300 mg/kg (treatment of 1qd schedule) dosage; type: functional, Mus musculus; conditions: route intraperitoneal
Outline: (§1)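 DBA/2J mice in groups of 6 (wt 23-28 g) were inoculated ip with 1×10^6 L1210 cells on day 0. Dosing was ip from 24 h, in 0.9% NaCl with 0.5% Tween-80 (conjugates sonicated), across a range of doses. Mice were observed daily until death or 45 days. Median T/C was computed from survivors per NCI protocols, and ILS = (T/C − 1)×100.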

L1210 [3] = assay: Antitumor activity was determined against the ic implanted L1210 lymphoid leukemia in mice by percent median survival rate (treated/control) at 80 mg/kg (1-5qd treatment schedule) dosage; 22.0/8.0; type: functional, Mus musculus
L1210 [4] = assay: Antitumor activity was determined against the ic implanted L1210 lymphoid leukemia in mice by median survival time at 133 mg/kg (1,5,9qd treatment schedule) dosage; 20.0/8.0
P388 [5] = assay: Antitumor activity was determined against the ip implanted P388 leukemia in mice by percent increase in life span at 300 mg/kg (treatment of 1qd schedule) dosage; conditions: route intraperitoneal
P388 [6] = assay: Antitumor activity was determined against the ip implanted P388 leukemia in mice by 45-day survivors in mice at 300 mg/kg (treatment of 1qd schedule) dosage; conditions: route intraperitoneal
P388 [7] = assay: Antitumor activity against ip implanted P388 leukemia in mice expressed as active dose range (1,5,9qd treatment schedule) required to produce increase in life span by >25% was determined; Range is 67-133; type: functional, Mus musculus
Outline: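 P388 leukemia: 1 × 10^6 cells were given ip on day 0 to DBA/2J mice, groups of 6 (23-33 g). Treatment was ip from 24 h after inoculation, vehicle 0.9% NaCl with 0.5% Tween-80. Mice were observed daily until death or 45 days. Median survival T/C was calculated from survivors per NCI protocols, and ILS = (T/C − 1) × 100. Active range means doses giving ILS ≥25%; optimal dose means greatest ILS.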

L1210 [8] = assay: Antitumor activity was determined against the ip implanted L1210 leukemia in mice by percent median survival rate (treated/control) at 80 mg/kg (treatment of 1-5qd schedule) dosage; 25.5/7.0; type: functional, Mus musculus; conditions: route intraperitoneal
Outline: (§2)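 DBA/2J mice, 23-28 g, in groups of 6, were inoculated ip with 1×10^6 L1210 cells on day 0. Dosing was ip starting 24 h later on the stated daily schedules. Conjugates were given as sonicated solutions and reference prodrugs as suspensions in 0.9% NaCl with 0.5% Tween-80. Mice were observed daily until death or 45 days. Median survival T/C was calculated from survivors per NCI protocols.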

P388 [9] = assay: Antitumor activity was determined against the ip implanted P388 leukemia in mice by percent increase in life span at 60 mg/kg (treatment of 1-5qd schedule) dosage; type: functional, Mus musculus; conditions: route intraperitoneal
Outline: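 DBA/2J mice, 23-33 g, in groups of 6, were inoculated ip with 1×10^6 P388 cells on day 0. Dosing was ip from 24 h on the stated schedules, in 0.9% NaCl with 0.5% Tween-80 (sonicated solution or suspension). Survival was followed daily until death or 45 days. Median T/C was calculated from survivors per NCI protocols, with ILS = (T/C − 1) × 100.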

L1210 [10] = assay: Antitumor activity was determined against the ic implanted L1210 lymphoid leukemia in mice by range in survival days at 500 mg/kg (treatment of 1qd schedule) dosage; Range is 18-23
L1210 [11] = assay: Antitumor activity was determined against the ic implanted L1210 lymphoid leukemia in mice by range in survival days at 167 mg/kg (treatment of 1, 5, 9qd schedule) dosage; Range is 14-22; type: functional, Mus musculus
P388 [12] = assay: Antitumor activity was determined against the ip implanted P388 leukemia in mice by range in survival days at 60 mg/kg (1-5qd treatment schedule) dosage; 21-24; type: functional, Mus musculus; conditions: route intraperitoneal
L1210 [13] = assay: Antitumor activity was determined against the ip implanted L1210 leukemia in mice by range in survival days at 400 mg/kg (treatment of 1qd schedule) dosage; Range is 15-29; type: functional, Mus musculus; conditions: route intraperitoneal; outline: as §2
P388 [14] = assay: Antitumor activity was determined against the ip implanted P388 leukemia in mice by percent median survival rate (treated/control) at 60 mg/kg (1-5qd treatment schedule) dosage; 23.0/11.0; type: functional, Mus musculus; conditions: route intraperitoneal
L1210 [15] = assay: Antitumor activity against ip implanted L1210 leukemia in mice expressed as active dose range (1-5qd treatment schedule) required to produce increase in life span by >25% was determined; 60-100; type: functional, Mus musculus
Outline: (§3)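 DBA/2J mice, groups of 6 (23-28 g), were inoculated ip with 1 × 10^6 L1210 cells on day 0. Dosing was ip from 24 h, in 0.9% NaCl with 0.5% Tween-80 (sonicated solution or suspension). Mice were observed daily until death or day 45. Median survival T/C followed NCI protocols, and ILS = (T/C − 1) × 100. Active range means doses giving ILS ≥25%; optimal dose means greatest ILS.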

L1210 [16] = assay: Antitumor activity against ip implanted L1210 leukemia in mice expressed as active dose range (1-5qd treatment schedule) required to produce increase in life span by >25% was determined; Range is 5-350; type: functional, Mus musculus; outline: as §3
L1210 [17] = assay: Antitumor activity was determined against the ic implanted L1210 lymphoid leukemia in mice by median survival time at 300 mg/kg (treatment of 1-5qd schedule) dosage; 16.0/7.0
HL-60 = assay: Compound was tested for the inhibition of human HL60 Leukemia; type: functional, cell-based
Outline: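 Human leukemia and solid tumor cells in culture were exposed to compound for 48 h. Viability was scored by trypan blue dye exclusion. IC50 (50% inhibition) was estimated from response curves of three separate experiments.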

L1210 [18] = assay: Antitumor activity was determined against the ip implanted L1210 leukemia in mice by percent median survival rate (treated/control) at 200 mg/kg (treatment of 1-5qd schedule) dosage; 17.0/7.0; type: functional, Mus musculus; conditions: route intraperitoneal; outline: as §1
L1210 [19] = assay: Antitumor activity was determined against the ic implanted L1210 lymphoid leukemia in mice by range in survival days at 100 mg/kg (treatment of 1-9qd schedule) dosage; Range is 11-18; type: functional, Mus musculus
L1210 [20] = assay: Antitumor activity was determined against the ic implanted L1210 lymphoid leukemia in mice by change in […] at 300 mg/kg (treatment of 1-5qd schedule) dosage; type: functional, Mus musculus
Outline: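 DBA/2J mice, 6 per group (wt 26-32 g), inoculated ic with 1×10^5 L1210 cells on day 0. Dosing ip began 24 h after inoculation, with a sonicated solution or suspension in 0.9% NaCl containing 0.5% Tween-80, given over a range of doses. Animals were followed daily until death. Body weight change, median survival T/C, and %ILS = (T/C − 1) × 100 were computed from survivors per NCI protocols.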

Compound: CCCCCCCCCCCCCCCC(=O)OC[C@H](COP(=O)(O)OP(=O)(O)OC[C@H]1O[C@@H](n2ccc(N)nc2=O)[C@@H](O)[C@@H]1O)OC(=O)CCCCCCCCCCCCCCC
- median survival time (L1210 [1]): 21 days
- ILS (L1210 [2]): 215
- median survival time (L1210 [3]): 22 days
- median survival time (L1210 [4]): 20 days

Compound: CCCCCCCCCCCCCCCCOCC(COP(=O)(O)OP(=O)(O)OC[C@H]1O[C@@H](n2ccc(N)nc2=O)[C@@H](O)[C@@H]1O)OC(=O)CCCCCCCCCCCCCCC (mixture of isomers)
- ILS (P388 [5]): >309
- Survivors (P388 [6]): 6
- Active dose range (P388 [7]): 67 mg/kg/day
- T/C (L1210 [8]): 25.5%
- ILS (P388 [9]): >309
- Range (L1210 [10]): 18
- Range (L1210 [11]): 14

Compound: CCCCCCCCCCCCCCCCCCOCC(COP(=O)(O)OP(=O)(O)OC[C@H]1O[C@@H](n2ccc(N)nc2=O)[C@@H](O)[C@@H]1O)OC(=O)CCCCCCCCCCCCCCC (mixture of isomers)
- Range (P388 [12]): 21
- Range (L1210 [13]): 15
- T/C (P388 [14]): 23%
- Active dose range (L1210 [15]): 60 mg/kg/day

Compound: Nc1ccn([C@@H]2O[C@H](CO)[C@@H](O)[C@@H]2O)c(=O)n1 [CYTARABINE]
- Active dose range (L1210 [16]): 5 mg/kg/day
- median survival time (L1210 [17]): 16 days
- IC50 (HL-60): 130 nM
- median survival time (L1210 [18]): 17 days
- Range (L1210 [19]): 11
- Weight change (L1210 [20]): -6.1
